Data reported in ChEMBL document CHEMBL3785082, “(±)-Homocrepidine A, a Pair of Anti-inflammatory Enantiomeric Octahydroindolizine Alkaloid Dimers from Dendrobium crepidatum” (J Nat Prod, 2016).
Active and inactive are the calls of the source. The calls are words filed in the database; no cut-off is given here.

Columns and labels:
[1] = Inhibition of L-rhamnosidase (unknown origin)
[2] = tested on: RAW264.7; experiment: Antiinflammatory activity in mouse RAW264.7 cells assessed as inhibition of LPS-induced iNOS overexpression at 5 uM after 24 hrs by Western blot analysis; assay type: functional, cell-based
How it was run: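 RAW 264.7 cells pretreated with 5 μg/mL LPS or solvent, then exposed to 5 μM compound for 24 h. Lysed in cold buffer with 1% PMSF; protein by Bradford, 25 μg run on SDS-PAGE, blotted to nitrocellulose, blocked in 5% milk/TBS-Tween 60 min. Anti-iNOS overnight at 4 °C, HRP secondary 1 h, ECL on film; densitometry normalized to β-actin. Mean ± SD, n = 3–5.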

[3] = tested on: RAW264.7; experiment: Antiinflammatory activity in mouse RAW264.7 cells assessed as inhibition of LPS-induced NO production preincubated for 1 hr followed by LPS stimulation measured after 20 hrs by Griess assay; assay type: functional, cell-based
How it was run: (§1)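 RAW 264.7 cells in DMEM with 10% FBS, penicillin/streptomycin, 2 mM L-glutamine and 1 mM nonessential amino acids, seeded at 4 × 10^5 cells/well, settled 4 h at 37 °C, 5% CO2. Compounds in 0.1% DMSO (final 0.1–100 μM) added 1 h before LPS (5 μg/mL solution). After a further 20 h, supernatant mixed 1:1 with Griess reagent for 5 min, A540 read. At least triplicate; indomethacin as reference.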

[4] = Cytotoxicity against mouse RAW264.7 cells assessed as inhibition of cell viability at 100 uM by MTT assay; assay type: cell-based; conditions: read-out: INH
How it was run: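 Same RAW 264.7 culture and plating as the nitrite assay: compounds in 0.1% DMSO added 1 h before LPS (5 μg/mL solution), then 20 h incubation. Viability read by standard MTT assay. At least triplicate.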

[5] = tested on: RAW264.7; experiment: Antiinflammatory activity in mouse RAW264.7 cells assessed as inhibition of LPS-induced NO production at 100 uM preincubated for 1 hr followed by LPS stimulation measured after 20 hrs by Griess assay; assay type: functional, cell-based; how it was run: as §1

Compound | IC50 [3] | Ki [1] | inhibition [2] | cytotoxicity at 100 µM [4] | inhibition [5]
O[C@@H]1[C@@H]2[C@@H](O)CCCN2C[C@@H]1O | – | 450 nM | – | – | –
CC(=O)[C@H]1[C@@H]2CC[C@H]3C[C@@H](C)[C@](O)(c4ccccc4)[C@H](C[C@@]1(C)O)N32 | – | – | – | < 10% | inactive
CC(=O)CCCC[C@H]1C[C@@H](C)[C@@](O)(c2ccccc2)CN1 | 27.6 µM | – | – | < 10% | –

Continued, in another order:

IC50 [3] | Compound | Ki [1] | inhibition [2] | cytotoxicity at 100 µM [4] | inhibition [5]
3.6 µM | C[C@H]1C[C@H]2CCCN2[C@@H](CC(=O)C[C@@H]2N3CCC[C@@H]3C[C@H](C)[C@@]2(O)c2ccccc2)[C@]1(O)c1ccccc1 | – | Active | – | –
22.8 µM | C[C@@H]1C[C@@H]2CCCN2[C@H](CC(=O)C[C@H]2N3CCC[C@H]3C[C@@H](C)[C@]2(O)c2ccccc2)[C@@]1(O)c1ccccc1 | – | inactive | – | –
14.7 µM | CC1CC2CCCN2C(CC(=O)CC2N3CCCC3CC(C)C2(O)c2ccccc2)C1(O)c1ccccc1 (racemic) | – | inactive | < 10% | –
